Results taken from ChEMBL document CHEMBL1125326, “Potent gonadotropin releasing hormone antagonists with low histamine-releasing activity” (J Med Chem, 1992).
Values after ≈ are worked out from the molar mass of the structure shown.

How the values were obtained:
Rattus norvegicus [1] = organism: Rattus norvegicus; test: Evaluated for the release of histamine in rats (based on 10 animals per dose group); assay type: functional, organism-based
Rattus norvegicus [2] = test: Evaluated for the anti-ovulatory activity (rats were injected subcutaneously at noon on proestrus); assay type: functional
How it was run: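 Female rats with at least two consecutive normal 4-day cycles, confirmed by vaginal lavage cytology, were dosed once s.c. at noon on proestrus in 50% propylene glycol/0.9% saline. On the morning of expected estrus, the oviducts were examined for ovulated eggs, which were counted. The effective dose came from % females ovulating plotted against log dose, usually with ≥3 dose groups (10 rats per group total).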

Compound	EC50 (Rattus norvegicus [1])	ED50 (Rattus norvegicus [2])
CC(=O)N[C@H](Cc1ccc2ccccc2c1)C(=O)N[C@H](Cc1ccc(Cl)cc1)C(=O)N[C@H](Cc1c[nH]c2ccccc12)C(=O)N[C@@H](CO)C(=O)N[C@@H](Cc1ccc(O)cc1)C(=O)N[C@H](Cc1c[nH]c2ccccc12)C(=O)N[C@@H](CC(C)C)C(=O)N[C@@H](CCCCN=C(NCC(F)(F)F)NCC(F)(F)F)C(=O)N1CCC[C@H]1C(=O)N[C@H](C)C(N)=O [listing 2 of 2 here]		>2 µg
CC(=O)N[C@H](Cc1ccc2ccccc2c1)C(=O)N[C@H](Cc1ccc(Cl)cc1)C(=O)N[C@H](Cc1c[nH]c2ccccc12)C(=O)N[C@@H](CO)C(=O)N[C@@H](CCCN=C(N)N)C(=O)N[C@H](Cc1c[nH]c2ccccc12)C(=O)N[C@@H](CC(C)C)C(=O)N[C@@H](CCCCN=C(NCC(F)(F)F)NCC(F)(F)F)C(=O)N1CCC[C@H]1C(=O)N[C@H](C)C(N)=O [listing 2 of 2 here]		>2 µg
CC(=O)N[C@H](Cc1ccc2ccccc2c1)C(=O)N[C@H](Cc1ccc(Cl)cc1)C(=O)N[C@H](Cc1c[nH]c2ccccc12)C(=O)N[C@@H](CO)C(=O)N[C@@H](Cc1ccc(O)cc1)C(=O)N[C@H](Cc1c[nH]c2ccccc12)C(=O)N[C@@H](CC(C)C)C(=O)N[C@@H](CCCCNC1=NCCCN1)C(=O)N1CCC[C@H]1C(=O)N[C@H](C)C(N)=O [listing 1 of 2 here]	8.5 µg/mL (≈ 5.48 µM)	
CC(=O)N[C@H](Cc1ccc2ccccc2c1)C(=O)N[C@H](Cc1ccc(Cl)cc1)C(=O)N[C@H](Cc1c[nH]c2ccccc12)C(=O)N[C@@H](CO)C(=O)N[C@@H](Cc1ccc(O)cc1)C(=O)N[C@H](Cc1c[nH]c2ccccc12)C(=O)N[C@@H](CC(C)C)C(=O)N[C@@H](CCCCNC1=NCCCN1)C(=O)N1CCC[C@H]1C(=O)N[C@H](C)C(N)=O [listing 2 of 2 here]		>1 µg
CC/N=C(/NCC)NCCCC[C@@H](NC(=O)[C@H](Cc1ccc(O)cc1)NC(=O)[C@H](CO)NC(=O)[C@@H](Cc1cccnc1)NC(=O)[C@@H](Cc1ccc(F)cc1)NC(=O)[C@@H](Cc1ccc2ccccc2c1)NC(C)=O)C(=O)N[C@@H](CC(C)C)C(=O)N[C@@H](CCCCN/C(=N/CC)NCC)C(=O)N1CCC[C@H]1C(=O)N[C@H](C)C(N)=O [listing 2 of 2 here]		1 µg
CCCC/N=C(\N)NCCCC[C@H](NC(=O)[C@H](CO)NC(=O)[C@@H](Cc1cccnc1)NC(=O)[C@@H](Cc1ccc(Cl)cc1)NC(=O)[C@@H](Cc1ccc2ccccc2c1)NC(C)=O)C(=O)N[C@H](Cc1cccnc1)C(=O)N[C@@H](CC(C)C)C(=O)N[C@@H](CCCCN/C(N)=N/CCCC)C(=O)N1CCC[C@H]1C(=O)N[C@H](C)C(N)=O [listing 1 of 2 here]	9.3 µg/mL (≈ 5.98 µM)	
CCCC/N=C(\N)NCCCC[C@H](NC(=O)[C@H](CO)NC(=O)[C@@H](Cc1cccnc1)NC(=O)[C@@H](Cc1ccc(Cl)cc1)NC(=O)[C@@H](Cc1ccc2ccccc2c1)NC(C)=O)C(=O)N[C@H](Cc1cccnc1)C(=O)N[C@@H](CC(C)C)C(=O)N[C@@H](CCCCN/C(N)=N/CCCC)C(=O)N1CCC[C@H]1C(=O)N[C@H](C)C(N)=O [listing 2 of 2 here]		1.5 µg
CC/N=C(/NCC)NCCCC[C@@H](NC(=O)[C@H](Cc1ccc(O)cc1)NC(=O)[C@H](CO)NC(=O)[C@@H](Cc1c[nH]c2ccccc12)NC(=O)[C@@H](Cc1ccc(Cl)cc1)NC(=O)[C@@H](Cc1ccc2ccccc2c1)NC(C)=O)C(=O)N[C@@H](CC(C)C)C(=O)N[C@@H](CCCCN/C(=N/CC)NCC)C(=O)N1CCC[C@H]1C(=O)N[C@H](C)C(N)=O [listing 2 of 2 here]		0.5 µg
CC(=O)N[C@H](Cc1ccc2ccccc2c1)C(=O)N[C@H](Cc1ccc(Cl)cc1)C(=O)N[C@H](Cc1c[nH]c2ccccc12)C(=O)N[C@@H](CO)C(=O)N[C@@H](Cc1ccc(O)cc1)C(=O)N[C@H](CCCCNC1=NCCCN1)C(=O)N[C@@H](CC(C)C)C(=O)N[C@@H](CCCCNC1=NCCCN1)C(=O)N1CCC[C@H]1C(=O)N[C@H](C)C(N)=O [listing 2 of 2 here]		0.7 µg
CC/N=C(/NCC)NCCCC[C@@H](NC(=O)[C@H](Cc1ccc(O)cc1)NC(=O)[C@H](CO)NC(=O)[C@@H](Cc1cccnc1)NC(=O)[C@@H](Cc1ccc(Cl)cc1)NC(=O)[C@@H](Cc1ccc2ccccc2c1)NC(C)=O)C(=O)N[C@@H](CC(C)C)C(=O)N[C@@H](CCCCN/C(=N/CC)NCC)C(=O)N1CCC[C@H]1C(=O)N[C@H](C)C(N)=O [listing 2 of 2 here]		0.285 µg
CC(=O)N[C@H](Cc1ccc2ccccc2c1)C(=O)N[C@H](Cc1ccc(Cl)cc1)C(=O)N[C@H](Cc1cccnc1)C(=O)N[C@@H](CO)C(=O)N[C@@H](CCCCN=C(NCC(F)(F)F)NCC(F)(F)F)C(=O)N[C@H](Cc1ccc(O)cc1)C(=O)N[C@@H](CC(C)C)C(=O)N[C@@H](CCCCN=C(NCC(F)(F)F)NCC(F)(F)F)C(=O)N1CCC[C@H]1C(=O)N[C@H](C)C(N)=O	53 µg/mL (≈ 29.7 µM)	1.15 µg

The next lines start with results.

EC50 (Rattus norvegicus [1])	Compound	ED50 (Rattus norvegicus [2])
1.6 µg/mL (≈ 1.04 µM)	CC(=O)N[C@H](Cc1ccc2ccccc2c1)C(=O)N[C@H](Cc1ccc(Cl)cc1)C(=O)N[C@H](Cc1cccnc1)C(=O)N[C@@H](CO)C(=O)N[C@@H](CCCN=C(N)N)C(=O)N[C@H](CCC(=O)N[C@@H](C)C(=O)N[C@@H](C)C(=O)O)C(=O)N[C@@H](CC(C)C)C(=O)N[C@@H](CCCN=C(N)N)C(=O)N1CCC[C@H]1C(=O)N[C@H](C)C(N)=O	<1.5 µg
> 100 µg/mL	CC(=O)N[C@H](Cc1ccc2ccccc2c1)C(=O)N[C@H](Cc1ccc(Cl)cc1)C(=O)N[C@H](Cc1c[nH]c2ccccc12)C(=O)N[C@@H](CO)C(=O)N[C@@H](Cc1ccc(O)cc1)C(=O)N[C@H](Cc1c[nH]c2ccccc12)C(=O)N[C@@H](CC(C)C)C(=O)N[C@@H](CCCCN=C(NCC(F)(F)F)NCC(F)(F)F)C(=O)N1CCC[C@H]1C(=O)N[C@H](C)C(N)=O [listing 1 of 2 here]	
0.56 µg/mL (≈ 0.335 µM)	CC(=O)N[C@H](Cc1ccc2ccccc2c1)C(=O)N[C@H](Cc1ccc(Cl)cc1)C(=O)N[C@H](Cc1c[nH]c2ccccc12)C(=O)N[C@@H](CO)C(=O)N[C@@H](CCCN=C(N)N)C(=O)N[C@H](Cc1c[nH]c2ccccc12)C(=O)N[C@@H](CC(C)C)C(=O)N[C@@H](CCCCN=C(NCC(F)(F)F)NCC(F)(F)F)C(=O)N1CCC[C@H]1C(=O)N[C@H](C)C(N)=O [listing 1 of 2 here]	
8 µg/mL (≈ 5.15 µM)	CC/N=C(/NCC)NCCCC[C@@H](NC(=O)[C@H](Cc1ccc(O)cc1)NC(=O)[C@H](CO)NC(=O)[C@@H](Cc1cccnc1)NC(=O)[C@@H](Cc1ccc(F)cc1)NC(=O)[C@@H](Cc1ccc2ccccc2c1)NC(C)=O)C(=O)N[C@@H](CC(C)C)C(=O)N[C@@H](CCCCN/C(=N/CC)NCC)C(=O)N1CCC[C@H]1C(=O)N[C@H](C)C(N)=O [listing 1 of 2 here]	
9.3 µg/mL (≈ 5.6 µM)	CC/N=C(\NCC)NCCCC[C@H](NC(=O)[C@H](CC(C)C)NC(=O)[C@@H](CCCCN=C(NCC(F)(F)F)NCC(F)(F)F)NC(=O)[C@H](Cc1ccc(O)cc1)NC(=O)[C@H](CO)NC(=O)[C@@H](Cc1cccnc1)NC(=O)[C@@H](Cc1ccc(F)cc1)NC(=O)[C@@H](Cc1ccc2ccccc2c1)NC(C)=O)C(=O)N1CCC[C@H]1C(=O)N[C@H](C)C(N)=O	
1.6 µg/mL (≈ 1.02 µM)	CCCC/N=C(\N)NCCCC[C@H](NC(=O)[C@H](CC(C)C)NC(=O)[C@@H](Cc1c[nH]c2ccccc12)NC(=O)[C@H](Cc1ccc(O)cc1)NC(=O)[C@H](CO)NC(=O)[C@@H](Cc1c[nH]c2ccccc12)NC(=O)[C@@H](Cc1ccc(Cl)cc1)NC(=O)[C@@H](Cc1ccc2ccccc2c1)NC(C)=O)C(=O)N1CCC[C@H]1C(=O)N[C@H](C)C(N)=O	~1.3 µg
0.64 µg/mL (≈ 0.408 µM)	CCCC/N=C(\N)NCCCC[C@H](NC(=O)[C@H](CC(C)C)NC(=O)[C@@H](CCCCN/C(N)=N/CCCC)NC(=O)[C@H](Cc1ccc(O)cc1)NC(=O)[C@H](CO)NC(=O)[C@@H](Cc1cccnc1)NC(=O)[C@@H](Cc1ccc(Cl)cc1)NC(=O)[C@@H](Cc1ccc2ccccc2c1)NC(C)=O)C(=O)N1CCC[C@H]1C(=O)N[C@H](C)C(N)=O	~0.9 µg
26.2 µg/mL (≈ 17 µM)	CC/N=C(\NCC)NCCCC[C@H](NC(=O)[C@H](CO)NC(=O)[C@@H](Cc1cccnc1)NC(=O)[C@@H](Cc1ccc(F)cc1)NC(=O)[C@@H](Cc1ccc2ccccc2c1)NC(C)=O)C(=O)N[C@H](Cc1cccnc1)C(=O)N[C@@H](CC(C)C)C(=O)N[C@@H](CCCCN/C(=N/CC)NCC)C(=O)N1CCC[C@H]1C(=O)N[C@H](C)C(N)=O	
0.1 µg/mL (≈ 0.0622 µM)	CC/N=C(/NCC)NCCCC[C@@H](NC(=O)[C@H](Cc1ccc(O)cc1)NC(=O)[C@H](CO)NC(=O)[C@@H](Cc1c[nH]c2ccccc12)NC(=O)[C@@H](Cc1ccc(Cl)cc1)NC(=O)[C@@H](Cc1ccc2ccccc2c1)NC(C)=O)C(=O)N[C@@H](CC(C)C)C(=O)N[C@@H](CCCCN/C(=N/CC)NCC)C(=O)N1CCC[C@H]1C(=O)N[C@H](C)C(N)=O [listing 1 of 2 here]	
1.33 µg/mL (≈ 0.865 µM)	CC(=O)N[C@H](Cc1ccc2ccccc2c1)C(=O)N[C@H](Cc1ccc(Cl)cc1)C(=O)N[C@H](Cc1cccnc1)C(=O)N[C@@H](CO)C(=O)N[C@@H](Cc1ccc(O)cc1)C(=O)N[C@H](CCCCNC1=NCCCN1)C(=O)N[C@@H](CC(C)C)C(=O)N[C@@H](CCCCNC1=NCCCN1)C(=O)N1CCC[C@H]1C(=O)N[C@H](C)C(N)=O	~0.6 µg
2.5 µg/mL (≈ 1.59 µM)	CC(=O)N[C@H](Cc1ccc2ccccc2c1)C(=O)N[C@H](Cc1ccc(Cl)cc1)C(=O)N[C@H](Cc1c[nH]c2ccccc12)C(=O)N[C@@H](CO)C(=O)N[C@@H](Cc1ccc(O)cc1)C(=O)N[C@H](CCCCNC1=NCCCN1)C(=O)N[C@@H](CC(C)C)C(=O)N[C@@H](CCCCNC1=NCCCN1)C(=O)N1CCC[C@H]1C(=O)N[C@H](C)C(N)=O [listing 1 of 2 here]	
13 µg/mL (≈ 8.28 µM)	CC/N=C(/NCC)NCCCC[C@@H](NC(=O)[C@H](Cc1ccc(O)cc1)NC(=O)[C@H](CO)NC(=O)[C@@H](Cc1cccnc1)NC(=O)[C@@H](Cc1ccc(Cl)cc1)NC(=O)[C@@H](Cc1ccc2ccccc2c1)NC(C)=O)C(=O)N[C@@H](CC(C)C)C(=O)N[C@@H](CCCCN/C(=N/CC)NCC)C(=O)N1CCC[C@H]1C(=O)N[C@H](C)C(N)=O [listing 1 of 2 here]	
0.95 µg/mL (≈ 0.596 µM)	CC(=O)N[C@H](Cc1ccc2ccccc2c1)C(=O)N[C@H](Cc1ccc(Cl)cc1)C(=O)N[C@H](Cc1cccnc1)C(=O)N[C@@H](CO)C(=O)N[C@@H](CCCN=C(N)N)C(=O)N[C@H](Cc1cccnc1)C(=O)N[C@@H](CC(C)C)C(=O)N[C@@H](CCCCN=C(NCC(F)(F)F)NCC(F)(F)F)C(=O)N1CCC[C@H]1C(=O)N[C@H](C)C(N)=O	0.595 µg
15.7 µg/mL (≈ 10.5 µM)	CCCC/N=C(\N)NCCCC[C@H](NC(=O)[C@H](CC(C)C)NC(=O)[C@@H](Cc1cccnc1)NC(=O)[C@H](Cc1ccc(O)cc1)NC(=O)[C@H](CO)NC(=O)[C@@H](Cc1cccnc1)NC(=O)[C@@H](Cc1ccc(Cl)cc1)NC(=O)[C@@H](Cc1ccc2ccccc2c1)NC(C)=O)C(=O)N1CCC[C@H]1C(=O)N[C@H](C)C(N)=O	1.2 µg
